# Experimental data: ChEMBL document CHEMBL1137764, “Design, synthesis, antibacterial activity and physicochemical parameters of novel N-4-piperazinyl derivatives of norfloxacin” (Bioorg Med Chem, 2009)
# Columns and labels:
# Klebsiella pneumoniae [1] = assay: Antimicrobial activity against Klebsiella pneumoniae after 24 hrs by agar diffusion technique; type: functional
# Summary of the method: (§1)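 Agar cup diffusion on Mueller-Hinton agar seeded from 10⁶ CFU/mL suspensions, with 10 mm cups in a 3–4 mm layer. Compounds were in DMF (10 mg/mL stock) at several concentrations. Plates were incubated at 37 °C and zones measured after 24 h. MIC was taken as the intercept of the plot of log concentration against inhibition zone diameter.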
# Staphylococcus aureus [2] = assay: Antimicrobial activity against Staphylococcus aureus after 24 hrs by agar diffusion technique; type: functional; summary of the method: as §1
# Staphylococcus aureus [3] = assay: Antimicrobial activity against Staphylococcus aureus at 512 ug/ml after 24 hrs by agar diffusion technique; type: functional; conditions: read-out: DIZ
# Summary of the method: (§2)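 Strains came from a university microbiology department. Inocula were 10⁶ CFU/mL. Mueller-Hinton agar was seeded with culture, poured 3–4 mm thick, and 10 mm cups were bored. Compounds were dissolved in DMF (10 mg/mL stock), diluted, and the solution was placed in the cups. Plates were incubated at 37 °C overnight. Inhibition zone diameter (mm) was read at 24 h.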
# Pseudomonas aeruginosa [4] = assay: Antimicrobial activity against Pseudomonas aeruginosa at 16 ug/ml after 24 hrs by agar diffusion technique; type: functional; conditions: read-out: DIZ; summary of the method: as §2
# Escherichia coli [5] = assay: Antimicrobial activity against Escherichia coli at 128 ug/ml after 24 hrs by agar diffusion technique; type: functional; conditions: read-out: DIZ; summary of the method: as §2
# Pseudomonas aeruginosa [6] = assay: Antimicrobial activity against Pseudomonas aeruginosa at 4 ug/ml after 24 hrs by agar diffusion technique; type: functional; conditions: read-out: DIZ; summary of the method: as §2
# Pseudomonas aeruginosa [7] = assay: Antimicrobial activity against Pseudomonas aeruginosa after 24 hrs by agar diffusion technique; type: functional; summary of the method: as §1
# Pseudomonas aeruginosa [8] = assay: Antimicrobial activity against Pseudomonas aeruginosa at 64 ug/ml after 24 hrs by agar diffusion technique; type: functional; conditions: read-out: DIZ; summary of the method: as §2
# Escherichia coli [9] = assay: Antimicrobial activity against Escherichia coli at 64 ug/ml after 24 hrs by agar diffusion technique; type: functional; conditions: read-out: DIZ; summary of the method: as §2
# Klebsiella pneumoniae [10] = assay: Antimicrobial activity against Klebsiella pneumoniae at 128 ug/ml after 24 hrs by agar diffusion technique; type: functional; conditions: read-out: DIZ; summary of the method: as §2
# Klebsiella pneumoniae [11] = assay: Antimicrobial activity against Klebsiella pneumoniae at 16 ug/ml after 24 hrs by agar diffusion technique; type: functional; conditions: read-out: DIZ; summary of the method: as §2
# Staphylococcus aureus [12] = assay: Antimicrobial activity against Staphylococcus aureus at 128 ug/ml after 24 hrs by agar diffusion technique; type: functional; conditions: read-out: DIZ; summary of the method: as §2
# Klebsiella pneumoniae [13] = assay: Antimicrobial activity against Klebsiella pneumoniae at 64 ug/ml after 24 hrs by agar diffusion technique; type: functional; conditions: read-out: DIZ; summary of the method: as §2
# Escherichia coli [14] = assay: Antimicrobial activity against Escherichia coli at 16 ug/ml after 24 hrs by agar diffusion technique; type: functional; conditions: read-out: DIZ; summary of the method: as §2
# Escherichia coli [15] = assay: Antimicrobial activity against Escherichia coli at 4 ug/ml after 24 hrs by agar diffusion technique; type: functional; conditions: read-out: DIZ; summary of the method: as §2
# Klebsiella pneumoniae [16] = assay: Antimicrobial activity against Klebsiella pneumoniae at 4 ug/ml after 24 hrs by agar diffusion technique; type: functional; conditions: read-out: DIZ; summary of the method: as §2
# Staphylococcus aureus [17] = assay: Antimicrobial activity against Staphylococcus aureus at 4 ug/ml after 24 hrs by agar diffusion technique; type: functional; conditions: read-out: DIZ; summary of the method: as §2
# Staphylococcus aureus [18] = assay: Antimicrobial activity against Staphylococcus aureus at 64 ug/ml after 24 hrs by agar diffusion technique; type: functional; conditions: read-out: DIZ; summary of the method: as §2
# Pseudomonas aeruginosa [19] = assay: Antimicrobial activity against Pseudomonas aeruginosa at 512 ug/ml after 24 hrs by agar diffusion technique; type: functional; conditions: read-out: DIZ; summary of the method: as §2
# Escherichia coli [20] = assay: Antimicrobial activity against Escherichia coli after 24 hrs by agar diffusion technique; type: functional; summary of the method: as §1
# Klebsiella pneumoniae [21] = assay: Antimicrobial activity against Klebsiella pneumoniae at 512 ug/ml after 24 hrs by agar diffusion technique; type: functional; conditions: read-out: DIZ; summary of the method: as §2
# Escherichia coli [22] = assay: Antimicrobial activity against Escherichia coli at 512 ug/ml after 24 hrs by agar diffusion technique; type: functional; conditions: read-out: DIZ; summary of the method: as §2
# Staphylococcus aureus [23] = assay: Antimicrobial activity against Staphylococcus aureus at 16 ug/ml after 24 hrs by agar diffusion technique; type: functional; conditions: read-out: DIZ; summary of the method: as §2
# [24] = Octanol-phosphate buffer partition coefficient, log D at pH 7.4 by spectrophotometry; type: physicochemical
# Summary of the method: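 Shake-flask method. A 0.2 mg/mL stock was diluted into pH 7.4 phosphate buffer and mixed with an equal volume of n-octanol, phases mutually presaturated and protected from light. Samples were vortexed 3 min, then shaken 5 h at 25 °C. Both phases were assayed by UV at 270–280 nm. D is the molar concentration ratio, octanol to aqueous.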
# Pseudomonas aeruginosa [25] = assay: Antimicrobial activity against Pseudomonas aeruginosa at 128 ug/ml after 24 hrs by agar diffusion technique; type: functional; conditions: read-out: DIZ; summary of the method: as §2
compound,measurement,setting,value
CCn1cc(C(=O)O)c(=O)c2cc(F)c(N3CCN(CN4N=C(C)CC4=O)CC3)cc21,logMIC,Klebsiella pneumoniae [1],0.9
same,MIC,"Klebsiella pneumoniae [1]; Klebsiella pneumoniae, 24 h",8 µg/mL
same,logMIC,Staphylococcus aureus [2],1
same,MIC,"Staphylococcus aureus [2]; Staphylococcus aureus, 24 h",10 µg/mL
same,zone of inhibition at 512 µg/mL,Staphylococcus aureus [3],3 mm
same,zone of inhibition at 16 µg/mL,Pseudomonas aeruginosa [4],3 mm
same,zone of inhibition at 128 µg/mL,Escherichia coli [5],10 mm
same,zone of inhibition at 4 µg/mL,Pseudomonas aeruginosa [6],0 mm
same,logMIC,Pseudomonas aeruginosa [7],0.95
same,MIC,"Pseudomonas aeruginosa [7]; Pseudomonas aeruginosa, 24 h",9 µg/mL
same,zone of inhibition at 64 µg/mL,Pseudomonas aeruginosa [8],3 mm
same,zone of inhibition at 64 µg/mL,Escherichia coli [9],10 mm
same,zone of inhibition at 128 µg/mL,Klebsiella pneumoniae [10],6 mm
same,zone of inhibition at 16 µg/mL,Klebsiella pneumoniae [11],2 mm
same,zone of inhibition at 128 µg/mL,Staphylococcus aureus [12],3 mm
same,zone of inhibition at 64 µg/mL,Klebsiella pneumoniae [13],3 mm
same,zone of inhibition at 16 µg/mL,Escherichia coli [14],8 mm
same,zone of inhibition at 4 µg/mL,Escherichia coli [15],8 mm
same,zone of inhibition at 4 µg/mL,Klebsiella pneumoniae [16],0 mm
same,zone of inhibition at 4 µg/mL,Staphylococcus aureus [17],0 mm
same,zone of inhibition at 64 µg/mL,Staphylococcus aureus [18],7 mm
same,zone of inhibition at 512 µg/mL,Pseudomonas aeruginosa [19],18 mm
same,logMIC,Escherichia coli [20],0
same,MIC,"Escherichia coli [20]; Escherichia coli, 24 h",< 1 µg/mL
same,zone of inhibition at 512 µg/mL,Klebsiella pneumoniae [21],11 mm
same,zone of inhibition at 512 µg/mL,Escherichia coli [22],10 mm
same,zone of inhibition at 16 µg/mL,Staphylococcus aureus [23],0 mm
same,logD,[24],-0.85
same,zone of inhibition at 128 µg/mL,Pseudomonas aeruginosa [25],7 mm
